ChEMBL document CHEMBL3865799, “Synthesis of a series of novel dihydroartemisinin monomers and dimers containing chalcone as a linker and their anticancer activity” (Eur J Med Chem, 2016)

Experiments:
[1] = Cytotoxicity against human HL60 cells assessed as cell growth inhibition at 50 uM after 48 hrs by MTT assay; format: functional; details: HL-60, 48 h, read-out: GI
Procedure, shortened: (§1)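 HL-60 suspension cells, 1.5 × 10^4 per well, grown at 37 °C in 5% CO2 with 10% FCS. Treated 48 h with compound in DMSO (vehicle <0.2% v/v). MTT added 3 h before the end. Formazan dissolved in DMSO and read at 570 nm (reference 620 nm). % growth inhibition computed against untreated cells; IC50 taken from the concentration series.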

[2] = Cytotoxicity against human HL60 cells assessed as cell growth inhibition at 30 uM after 48 hrs by MTT assay; format: functional; details: HL-60, 48 h, read-out: GI; procedure, shortened: as §1
[3] = Cytotoxicity against human MIAPaCa2 cells assessed as cell growth inhibition at 30 uM after 48 hrs by MTT assay; format: functional; details: MIA PaCa-2, 48 h, read-out: GI
Procedure, shortened: (§2)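 Adherent lines at 70–75% confluence, grown at 37 °C in 5% CO2 with 10% FCS. Exposed 48 h to compound in DMSO (vehicle <0.2% v/v). MTT dye added 3 h before termination; formazan dissolved in DMSO, OD 570 nm with 620 nm reference. Growth inhibition expressed as % of untreated; IC50 taken from the dose series.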

[4] = Cytotoxicity against human PC3 cells assessed as cell growth inhibition at 30 uM after 48 hrs by MTT assay; format: functional; details: PC-3, 48 h, read-out: GI; procedure, shortened: as §2
[5] = Cytotoxicity against human HepG2 cells assessed as cell growth inhibition at 30 uM after 48 hrs by MTT assay; format: functional; details: HepG2, 48 h, read-out: GI; procedure, shortened: as §2
[6] = Cytotoxicity against human LS180 cells assessed as cell growth inhibition at 30 uM after 48 hrs by MTT assay; format: functional; details: LS180, 48 h, read-out: GI; procedure, shortened: as §2
[7] = Cytotoxicity against human HL60 cells assessed as cell growth inhibition at 1 uM after 48 hrs by MTT assay; format: functional; details: HL-60, 48 h, read-out: GI; procedure, shortened: as §1
[8] = Cytotoxicity against human MIAPaCa2 cells assessed as cell growth inhibition after 48 hrs by MTT assay; format: functional, cell-based; details: MIA PaCa-2, 48 h; procedure, shortened: as §2
Vero = assay: Selectivity index, ratio of IC50 for African green monkey Vero cells to IC50 for human MIAPaCa2 cells; format: functional
Procedure, shortened: (§3)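 Suspension cells were seeded at 1.5 × 10^4 per well and adherent lines at 70–75% confluence, then exposed to a range of concentrations. MTT was added 3 h before the end, formazan dissolved in DMSO, and OD read at 570 nm (reference 620 nm). Growth inhibition was taken relative to untreated cells. IC50 came from the MTT data; SI = IC50 in Vero cells / IC50 in the tumour line.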

[9] = Cytotoxicity against human PC3 cells assessed as cell growth inhibition after 48 hrs by MTT assay; format: functional, cell-based; details: PC-3, 48 h
Procedure, shortened: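 Exposed 48 h to compound in DMSO (vehicle <0.2% v/v). MTT dye added 3 h before termination; formazan dissolved in DMSO, OD 570 nm with 620 nm reference. Growth inhibition expressed as % of untreated; IC50 taken from the dose series.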

HepG2 = assay: Selectivity index, ratio of IC50 for African green monkey Vero cells to IC50 for human HepG2 cells; format: functional; procedure, shortened: as §3
[10] = Selectivity index, ratio of IC50 for African green monkey Vero cells to IC50 for human LS180 cells; format: functional; procedure, shortened: as §3
[11] = Cell cycle arrest in human HL60 cells assessed as accumulation at subG0 phase at 0.2 uM after 24 hrs by propidium iodide-DNA fluorescence based FACS analysis (reference value: 5 %); format: functional; details: HL-60
Procedure, shortened: (§4)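 HL-60 cells seeded at 0.5 × 10^6 cells/ml, exposed 24 h to compound (DMSO vehicle, <0.2% v/v). Pelleted at 400×g, PBS-washed, fixed in 70% ethanol at 4 °C overnight. RNase A treatment at 37 °C for 1.30 h, then propidium iodide staining for 20 min. Flow cytometry on 10,000 events, FL2-A vs FL2-W; subG0 (apoptotic) and phase populations gated.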

[12] = Cell cycle arrest in human HL60 cells assessed as accumulation at G1 phase at 0.2 uM after 24 hrs by propidium iodide-DNA fluorescence based FACS analysis (reference value: 46 %); format: functional; details: HL-60; procedure, shortened: as §4
[13] = Cell cycle arrest in human HL60 cells assessed as accumulation at S phase at 0.2 uM after 24 hrs by propidium iodide-DNA fluorescence based FACS analysis (reference value: 53 %); format: functional; details: HL-60; procedure, shortened: as §4
[14] = Cell cycle arrest in human HL60 cells assessed as accumulation at G2 phase at 0.2 uM after 24 hrs by propidium iodide-DNA fluorescence based FACS analysis (reference value: 1 %); format: functional; details: HL-60; procedure, shortened: as §4
[15] = Cell cycle arrest in human HL60 cells assessed as accumulation at subG0 phase at 0.5 uM after 24 hrs by propidium iodide-DNA fluorescence based FACS analysis (reference value: 5 %); format: functional; details: HL-60; procedure, shortened: as §4
[16] = Cell cycle arrest in human HL60 cells assessed as accumulation at G1 phase at 0.5 uM after 24 hrs by propidium iodide-DNA fluorescence based FACS analysis (reference value: 46 %); format: functional; details: HL-60; procedure, shortened: as §4
[17] = Cell cycle arrest in human HL60 cells assessed as accumulation at G2 phase at 0.5 uM after 24 hrs by propidium iodide-DNA fluorescence based FACS analysis (reference value: 1 %); format: functional; details: HL-60; procedure, shortened: as §4
[18] = Cell cycle arrest in human HL60 cells assessed as accumulation at G1 phase at 1 uM after 24 hrs by propidium iodide-DNA fluorescence based FACS analysis (reference value: 46 %); format: functional; details: HL-60; procedure, shortened: as §4
[19] = Cell cycle arrest in human HL60 cells assessed as accumulation at S phase at 1 uM after 24 hrs by propidium iodide-DNA fluorescence based FACS analysis (reference value: 53 %); format: functional; details: HL-60; procedure, shortened: as §4
[20] = Cell cycle arrest in human HL60 cells assessed as accumulation at G1 phase at 5 uM after 24 hrs by propidium iodide-DNA fluorescence based FACS analysis (reference value: 46 %); format: functional; details: HL-60; procedure, shortened: as §4
[21] = Cell cycle arrest in human HL60 cells assessed as accumulation at S phase at 5 uM after 24 hrs by propidium iodide-DNA fluorescence based FACS analysis (reference value: 53 %); format: functional; details: HL-60; procedure, shortened: as §4
[22] = Cell cycle arrest in human HL60 cells assessed as accumulation at G2 phase at 5 uM after 24 hrs by propidium iodide-DNA fluorescence based FACS analysis (reference value: 1 %); format: functional; details: HL-60; procedure, shortened: as §4
HL-60 [23] = assay: Induction of apoptosis in human HL60 cells assessed as loss of mitochondrial membrane potential at 0.2 uM after 24 hrs by Rh123 dye-based FACS analysis (reference value: 5%); format: functional
HL-60 [24] = assay: Induction of apoptosis in human HL60 cells assessed as loss of mitochondrial membrane potential at 0.5 uM after 24 hrs by Rh123 dye-based FACS analysis (reference value: 5%); format: functional
HL-60 [25] = assay: Induction of apoptosis in human HL60 cells assessed as loss of mitochondrial membrane potential at 1 uM after 24 hrs by Rh123 dye-based FACS analysis (reference value: 5%); format: functional
HL-60 [26] = assay: Induction of apoptosis in human HL60 cells assessed as loss of mitochondrial membrane potential at 5 uM after 24 hrs by Rh123 dye-based FACS analysis (reference value: 5%); format: functional

| Compound | inhibition of growth at 50 µM [1] | inhibition of growth at 30 µM [2] | inhibition of growth at 30 µM [3] | inhibition of growth at 30 µM [4] | inhibition of growth at 30 µM [5] | inhibition of growth at 30 µM [6] | inhibition of growth at 1 µM [7] | IC50 [8] | Ratio IC50 (Vero) | IC50 [9] | Ratio IC50 (HepG2) | Ratio IC50 [10] | Activity [11] | Activity [12] | Activity [13] | Activity [14] | Activity [15] | Activity [16] | Activity [17] | Activity [18] | also measured |
| --- | --- | --- | --- | --- | --- | --- | --- | --- | --- | --- | --- | --- | --- | --- | --- | --- | --- | --- | --- | --- | --- |
| C[C@H]1[C@@H](OCCOc2cccc(C(=O)/C=C/c3ccc(O)cc3)c2)O[C@@H]2O[C@@]3(C)CC[C@H]4[C@H](C)CC[C@@H]1[C@@]24OO3 | 94.8% | 93.3% | 37.8 to 77.4% | 83.5% | 37.8 to 77.4% | 25.2% | 57% | 39 µM | 32 | 18 µM | 55 | >200 | 4% | 49% | 46% | 6% | 9% | 54% | 8% | 52% | Activity [19]: 29%; Activity [20]: 64%; Activity [21]: 20%; Activity [22]: 16%; Activity (HL-60 [23]): 7%; Activity (HL-60 [24]): 34%; Activity (HL-60 [25]): 50%; Activity (HL-60 [26]): 58% |
| C[C@H]1[C@@H](O)O[C@@H]2O[C@@]3(C)CC[C@H]4[C@H](C)CC[C@@H]1[C@@]24OO3 [ARTENIMOL] | 93% | 91% | 58% | 41% | 36% | 32% | 48.1% | 58 µM | 12 | > 100 µM | 1.81 | 19 | 6% | 49% | 49% | 2% | 8% | 58% | 5% | 62% | Activity [19]: 34%; Activity [20]: 75%; Activity [21]: 20%; Activity [22]: 5%; Activity (HL-60 [23]): 8%; Activity (HL-60 [24]): 20%; Activity (HL-60 [25]): 32%; Activity (HL-60 [26]): 41% |
| C[C@H]1[C@@H](OCCOc2ccc(/C=C/C(=O)c3ccc(O)cc3)cc2)O[C@@H]2O[C@@]3(C)CC[C@H]4[C@H](C)CC[C@@H]1[C@@]24OO3 | 93.6% | 90.1% | 68.3 to 86.8% | 88.6% | 68.3 to 86.8% | 55.2% | 78.8% | 22 µM | 88 | 14 µM | 450 | 96 | 4% | 49% | 46% | 5% | 28% | 59% | 9% | 14% | Activity [19]: 70%; Activity [20]: 55%; Activity [21]: 35%; Activity [22]: 10%; Activity (HL-60 [23]): 9%; Activity (HL-60 [24]): 27%; Activity (HL-60 [25]): 53%; Activity (HL-60 [26]): 61% |
